Assay results taken from ChEMBL document CHEMBL1132493, “Synthesis and in vitro evaluation of new 8-amino-1,4-benzoxazine derivatives as neuroprotective antioxidants” (J Med Chem, 1999).

What was measured:
[1] = (§1) In vitro neurotoxicity (Maximum Tolerated concentration[MTC]) was measured by quantification of cellular lysis after measurement of LDH activity released from damaged cells; format: toxicity, cell-based; details: mouse, HT-22 cells; read-out: MTC
[2] = (§2) In vitro neurotoxicity (concentration producing 50% toxicity [TC50]) was measured by quantification of cellular lysis after measurement of LDH activity released from damaged cells; format: cell-based; details: mouse, HT-22 cells; read-out: TC50 (the source's name)
HT-22 [3] = assay: In vitro neurotoxicity (concentration producing 50% toxicity [TC50]) was measured by (MTT) reduction assay on murine HT-22 hippocampal cell cultures and compared to those of parent exifone; format: functional; details: Mus musculus, read-out: TC50 (the source's name)
HT-22 [4] = assay: In vitro neurotoxicity (Maximum Tolerated concentration[MTC]) was measured by (MTT) reduction assay on murine HT-22 hippocampal cell cultures and compared to those of parent exifone; format: functional, Mus musculus
HT-22 [5] = assay: In vitro neuroprotective activity estimated through their protective effects against L-homocysteic acid(L-HCA) cytotoxicity) on murine HT-22 hippocampal cell cultures and compared to those of exifone(MTT reduction assay); format: functional, Mus musculus
HT-22 [6] = assay: (§3) The concentration producing 50%protection (PC50) was measured by lactate dehydrogenase (LDH) activity. In vitro neuroprotective activity estimated through their protective effects against L-homocysteic acid(L-HCA) cytotoxicity on murine HT-22 hippocampal cell cultures and compared to those of exifone; format: functional, Mus musculus
[7] = Ratio of MTC to PC50 after measurement of LDH activity; Safety ratio; format: functional
Procedure, shortened: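 Safety index: MTC divided by PC50, both from LDH release in HT-22 cells. MTC comes from 48 h drug exposure alone; PC50 from 1 h antioxidant pretreatment followed by 48 h 2 mM L-HCA exposure. Both derived by linear regression.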

[8] = Ratio of MTC to PC50 in MTT reduction assay; Safety ratio; format: functional
Procedure, shortened: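 Safety index: MTC divided by PC50, both from MTT reduction in HT-22 cells. MTC comes from 48 h drug exposure alone; PC50 from protection against 48 h 2 mM L-HCA after 1 h pretreatment. Both estimated by linear regression.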

HT-22 [9] = assay: In vitro neuroprotective activity estimated through their protective effects against L-homocysteic acid(L-HCA) cytotoxicity) on murine HT-22 hippocampal cell cultures and compared to those of exifone (MTT reduction assay); format: functional, Mus musculus
HT-22 [10] = assay: (§4) In vitro neurotoxicity (concentration producing 50% toxicity [TC50]) was measured by (MTT) reduction assay on murine HT-22 hippocampal cell cultures and compared to those of parent exifone,; format: functional; details: Mus musculus, read-out: TC50 (the source's name)
HT-22 [11] = assay: In vitro neuroprotective activity estimated through their protective effects against L-homocysteic acid(L-HCA) cytotoxicity) on murine HT-22 hippocampal cell cultures and compared to those of exifone. (MTT reduction assay); format: functional, Mus musculus
HT-22 [12] = assay: as §3, with “obtained for” for “measured by”, “hip pocampal” for “hippocampal”; format: functional, Mus musculus
[13] = as §4; format: cell-based; details: mouse, HT-22 hippocampal cells; read-out: TC50 (the source's name)
HT-22 [14] = assay: as §2; format: functional; details: Mus musculus, read-out: TC50 (the source's name)
HT-22 [15] = assay: as §1; format: functional, Mus musculus

CC1(C)COc2c(NC(CO)CO)ccc(C(=O)c3ccccc3)c2N1
MNTC [1]: > 250 µM

CC(C)CNc1ccc(C(=O)c2ccccc2)c2c1OCC1(CCCC1)N2
CC50 [2]: > 250 µM | CC50 (HT-22 [3]): > 250 µM | MTC (HT-22 [4]): 10 µM | MNTC [1]: > 250 µM | PC50 (HT-22 [5]): >10 µM | PC50 (HT-22 [6]): >10 µM | Ratio [7]: < 1 | Ratio [8]: < 1

CC(C)CCNc1ccc(C(=O)c2ccccc2)c2c1OCC(C)(C)N2
MNTC [1]: 10 µM

O=C(c1ccccc1)c1ccc(NCc2ccccc2)c2c1NC(c1ccccc1)(c1ccccc1)CO2
MNTC [1]: > 250 µM

CC1(CO)COc2c(NCCO)ccc(C(=O)c3ccccc3)c2N1 (stereo not drawn)
MNTC [1]: > 250 µM

O=C(c1ccccc1)c1ccc(O)c2c1NC(CO)CO2 (stereo not drawn)
MNTC [1]: 10 µM

O=C(c1ccccc1)c1ccc(NC(CO)CO)c2c1NC(CO)CO2 (stereo not drawn)
MNTC [1]: > 250 µM

CC1(CO)COc2c(NC(CO)CO)ccc(C(=O)c3ccccc3)c2N1 (stereo not drawn)
MNTC [1]: > 250 µM

CC1(C)COc2c(NCc3ccccc3)ccc(C(=O)c3ccccc3)c2N1
MNTC [1]: > 250 µM

CC(C)(C)C1COc2c(O)ccc(C(=O)c3ccccc3)c2N1 (stereo not drawn)
MNTC [1]: 5 µM

CC(C)(C)C1COc2c(NCc3ccccc3)ccc(C(=O)c3ccccc3)c2N1 (stereo not drawn)
MNTC [1]: > 250 µM

O=C(c1ccccc1)c1ccc(O)c2c1NC1(CCCC1)CO2
CC50 [2]: 36.4 µM | CC50 (HT-22 [3]): 37.5 µM | MTC (HT-22 [4]): 25 µM | MNTC [1]: 25 µM | PC50 (HT-22 [9]): 25 µM | PC50 (HT-22 [6]): 18.4 µM | Ratio [7]: 1.4 | Ratio [8]: 1

O=C(C1=CC=C(O)C2(O)OCC3(CCCC3)N=C12)c1ccccc1 (stereo not drawn)
CC50 (HT-22 [10]): 109 µM | CC50 [2]: > 250 µM | MTC (HT-22 [4]): 50 µM | MNTC [1]: 50 µM | PC50 (HT-22 [11]): 47.4 µM | PC50 (HT-22 [12]): 40.9 µM | Ratio [7]: 1.2 | Ratio [8]: 1.1

O=C(C1=CC=C(O)C2(O)OCC(CO)N=C12)c1ccccc1 (stereo not drawn)
MNTC [1]: 25 µM

CC(C)CCNc1ccc(C(=O)c2ccccc2)c2c1OCC(c1ccccc1)(c1ccccc1)N2
MNTC [1]: > 250 µM

O=C(c1ccccc1)c1ccc(NCCO)c2c1NC(CO)(CO)CO2
MNTC [1]: > 250 µM

O=C(c1ccccc1)c1ccc(NCc2ccccc2)c2c1NC1(CCCC1)CO2
CC50 [2]: > 250 µM | CC50 (HT-22 [3]): > 250 µM | MTC (HT-22 [4]): >250 µM | MNTC [1]: > 250 µM | PC50 (HT-22 [5]): 6.9 µM | PC50 (HT-22 [6]): 7.1 µM | Ratio [7]: > 36 | Ratio [8]: > 36

CC(C)(C)C1COC2(O)C(O)=CC=C(C(=O)c3ccccc3)C2=N1 (stereo not drawn)
CC50 [13]: 17.6 µM | CC50 (HT-22 [14]): 38.1 µM | MTC (HT-22 [4]): 10 µM | MTC (HT-22 [15]): 10 µM | PC50 (HT-22 [11]): 6.5 µM | PC50 (HT-22 [12]): 5.8 µM | Ratio [7]: 1.7 | Ratio [8]: 1.5

CC(C)(C)C1COc2c(NCCc3ccccc3)ccc(C(=O)c3ccccc3)c2N1 (stereo not drawn)
CC50 [2]: > 250 µM | CC50 (HT-22 [3]): > 250 µM | MTC (HT-22 [4]): 100 µM | MNTC [1]: 250 µM | PC50 (HT-22 [5]): 8.8 µM | PC50 (HT-22 [12]): 8.9 µM | Ratio [7]: 28 | Ratio [8]: 11

CC1(C)COc2c(NCCO)ccc(C(=O)c3ccccc3)c2N1
MNTC [1]: 100 µM

CC(C)CCNc1ccc(C(=O)c2ccccc2)c2c1OCC(C(C)(C)C)N2 (stereo not drawn)
MNTC [1]: 10 µM
